Measurements taken from article PMC9055608 (RSC Advances, 2020).
Where “and” joins values, the source holds several entries; their conditions need not be identical. Identical values can stand only once.

How the values were obtained:
[1] = test system: SKBR3; assay: MTT cell proliferation assay, SKBR3; assay type: cell-based, human; conditions: Homo sapiens, SK-BR-3, 72 h
How it was run: (§1)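 ATCC lines grown in DMEM or RPMI-1640 with 10% heat-inactivated FBS and 1% penicillin/streptomycin at 37 °C, 5% CO2. Log-phase cells seeded at about 4000–5000/well and left to adhere 24 h. Sextuplicate wells, 72 h. MTT for 4 h, then DMSO and absorbance. IC50 taken from dose–response curves.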

[2] = test system: MDA-MB231; assay: MTT cell proliferation assay, MDA-MB231; assay type: cell-based, human; conditions: Homo sapiens, MDA-MB-231, 72 h
How it was run: as §1

[3] = test system: MCF-7; assay: MTT cell proliferation assay, MCF-7; assay type: cell-based, human; conditions: Homo sapiens, MCF7, 72 h
How it was run: as §1

[4] = test system: MDA-MB453; assay: MTT cell proliferation assay, MDA-MB453; assay type: cell-based, human; conditions: Homo sapiens, MDA-MB-453, 72 h
How it was run: as §1

[5] = test system: Calu-3; assay: MTT cell proliferation assay, Calu-3; assay type: cell-based, human; conditions: Homo sapiens, Calu-3, 72 h
How it was run: as §1

[6] = test system: A-549; assay: MTT cell proliferation assay, A-549; assay type: cell-based, human; conditions: Homo sapiens, A549, 72 h
How it was run: as §1

[7] = test system: SKMEL-28; assay: MTT cell proliferation assay, SKMEL-28; assay type: cell-based, human; conditions: Homo sapiens, SK-MEL-28, 72 h
How it was run: as §1

[8] = test system: HT-29; assay: MTT cell proliferation assay, HT-29; assay type: cell-based, human; conditions: Homo sapiens, HT-29, 72 h
How it was run: as §1

[9] = test system: DU-145; assay: MTT cell proliferation assay, DU-145; assay type: cell-based, human; conditions: Homo sapiens, DU-145, 72 h
How it was run: as §1

[10] = test system: A375; assay: MTT cell proliferation assay, A375; assay type: cell-based, human; conditions: Homo sapiens, A-375, 72 h
How it was run: as §1

[11] = test system: SKOV3; assay: MTT cell proliferation assay, SKOV3; assay type: cell-based, human; conditions: Homo sapiens, SK-OV-3, 72 h
How it was run: as §1

[12] = test system: N87; assay: MTT cell proliferation assay, N87; assay type: cell-based, human; conditions: Homo sapiens, 72 h
How it was run: as §1

[13] = test system: LO2 human normal liver cells; assay: MTT assay, cytotoxicity against normal cell line LO2; assay type: cell-based
How it was run: (§2)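 Cells seeded at about 4000–5000/well and allowed 24 h to adhere. MTT for 4 h, formazan dissolved in DMSO, absorbance read, and inhibition rate per concentration reported.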

[14] = test system: GES-1 human normal gastric epithelial cells; assay: MTT assay, cytotoxicity against normal cell line GES-1; assay type: cell-based; conditions: for OD value (mean ± SD): GES-1
How it was run: as §2

[15] = test system: BEAS-2B human normal lung epithelial cell; assay: MTT assay, cytotoxicity against normal cell line BEAS-2B; assay type: cell-based
How it was run: as §2

[16] = test system: cancer cell lines; assay: MTT assay, cancer cell lines; assay type: cell-based; conditions: Homo sapiens, read-out: IC50 of other tumour cells
How it was run: as §1

[17] = test system: normal cell lines (LO2, GES-1, BEAS-2B); assay: MTT assay, normal cell lines; assay type: cell-based, human; conditions: all DHDK concentrations
How it was run: as §2

[18] = test system: MCF-7 xenograft tumour; assay: Drug efficacy in vivo, MCF-7 breast cancer model; design: species or system nude mice
[19] = Mouse weight during in vivo efficacy study; design: species or system nude mice; conditions: during the nine days of treatment
[20] = Biochemical indexes in serum and plasma; assay type: in vivo, mice; conditions: for BUN mean ± SD: plasma; for BUN mean ± SD / ALT mean ± SD / AST mean ± SD / CRE mean ± SD: DHDK micelles every day for 9 days; for ALT mean ± SD / AST mean ± SD / CRE mean ± SD: serum
How it was run: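 Female mice were split into four groups (n = 6) and injected daily for 9 days with test-compound micelles, following the dosing regimen of the xenograft study. Animals were killed on the last dosing day. Kits measured AST, ALT and creatinine in serum, and urea nitrogen in plasma.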

[21] = Pathological tissue sections; assay type: in vivo, nude mice; conditions: tissues exposed to different dosages; end of 9 day treatment; HE staining
How it was run: (§3)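 Tumour-bearing nude mice were anaesthetised and killed after the 9-day dosing. Heart, liver, spleen, lung, kidney, brain and tumour were fixed in 10% formalin, embedded in paraffin, cut into 4 μm sections and stained with haematoxylin–eosin.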

[22] = test system: MCF-7 xenograft tumour; assay: Pathological tissue sections; assay type: in vivo, nude mice
How it was run: as §3

[23] = in vivo; assay type: in vivo, rats
[24] = Tissue distribution; assay type: in vivo, SD rats; conditions: for CL / AUC(0-inf): rat; for CL: tail vein injection of DHDK solution; for AUC(0-inf): iv, 14 mg/kg
How it was run: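 SD rats (12 male, 12 female), fasted 12 h, received an intravenous dose of 14 mg kg−1 test-compound micelles. Six rats were killed at each of 0.25, 1, 4 and 24 h. Heart, liver, spleen, lung and kidney were rinsed in ice-cold saline, weighed, homogenised and stored at −80 °C. Samples were extracted with MTBE using curcumin internal standard. Analysis was by C18 LC-ESI-MS/MS (formic acid/acetonitrile gradient, MRM m/z 294.98→106.67).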

[25] = Homo sapiens, GES1, read-out: Inhibition rate

## O=C(/C=C/CCc1ccc(O)cc1)/C=C/c1ccc(O)cc1 [DHDK, (1E,4E)-1,7-Bis(4-hydroxyphenyl)hepta-1,4-dien-3-one]
[1]
  IC50: 1.71 ± 0.1 µM
[2]
  IC50: 4.49 µM
[3]
  IC50: 9.09 ± 0.46 µM
[4]
  IC50: 10.4 ± 0.92 µM
[5]
  IC50: 6.65 ± 0.42 µM
[6]
  IC50: 8.01 ± 0.44 µM
[7]
  IC50: 9.26 ± 0.57 µM
[8]
  IC50: 4.79 ± 0.54 µM
[9]
  IC50: 4.62 ± 0.22 µM
[10]
  IC50: 6.64 ± 0.4 µM
[11]
  IC50: 9.59 ± 0.44 µM
[12]
  IC50: 10.8 ± 0.5 µM
[13]; Homo sapiens, read-out: Inhibition rate, LO2, DHDK 0.14 μmol·L^−1
  inhibition at 0.14 µM: 1.36%
[13]; Homo sapiens, read-out: Inhibition rate, LO2, DHDK 0.42 μmol·L^−1
  inhibition at 0.42 µM: 1.51%
[13]; Homo sapiens, read-out: Inhibition rate, LO2, DHDK 1.26 μmol·L^−1
  inhibition at 1.26 µM: 1.87%
[13]; Homo sapiens, read-out: Inhibition rate, LO2, DHDK 3.8 μmol·L^−1
  inhibition at 3.8 µM: 2.08%
[13]; Homo sapiens, read-out: Inhibition rate, LO2, DHDK 11.3 μmol·L^−1
  inhibition at 11.3 µM: 2.57%
[13]; LO2, DHDK 0.14 μmol·L^−1
  OD value (mean ± SD): 0.69 ± 0.013
[13]; LO2, DHDK 0.42 μmol·L^−1
  OD value (mean ± SD): 0.68 ± 0.039
[13]; LO2, DHDK 1.26 μmol·L^−1
  OD value (mean ± SD): 0.68 ± 0.022
[13]; LO2, DHDK 3.8 μmol·L^−1
  OD value (mean ± SD): 0.68 ± 0.031
[13]; LO2, DHDK 11.3 μmol·L^−1
  OD value (mean ± SD): 0.68 ± 0.0066
[13]; LO2, DHDK 34.0 μmol·L^−1
  Inhibition rate: 4.17%
  OD value (mean ± SD): 0.67 ± 0.025
[14]; DHDK 0.14 μmol·L^−1
  OD value (mean ± SD): 0.71 ± 0.0031
[14]; DHDK 0.42 μmol·L^−1
  OD value (mean ± SD): 0.71 ± 0.0098
[14]; DHDK 1.26 μmol·L^−1
  OD value (mean ± SD): 0.71 ± 0.0051
[14]; DHDK 3.8 μmol·L^−1
  OD value (mean ± SD): 0.70 ± 0.0035
[14]; DHDK 11.3 μmol·L^−1
  OD value (mean ± SD): 0.69 ± 0.0097
[14]; DHDK 34.0 μmol·L^−1
  OD value (mean ± SD): 0.68 ± 0.0075
[14]; [25]
  inhibition at 0.14 µM: 0.17%
  inhibition at 0.42 µM: 0.53%
  inhibition at 1.26 µM: 1.06%
  inhibition at 3.8 µM: 1.35%
  inhibition at 11.3 µM: 3.53%
  inhibition at 34 µM: 4.85%
[15]; DHDK 0.14 μmol·L^−1
  Inhibition rate: 0.059%
  OD value (mean ± SD): 0.66 ± 0.0017
[15]; DHDK 0.42 μmol·L^−1
  OD value (mean ± SD): 0.66 ± 0.0028
[15]; DHDK 1.26 μmol·L^−1
  OD value (mean ± SD): 0.66 ± 0.0027
[15]; DHDK 3.8 μmol·L^−1
  OD value (mean ± SD): 0.66 ± 0.0010
[15]; DHDK 11.3 μmol·L^−1
  OD value (mean ± SD): 0.64 ± 0.0028
[15]; DHDK 34.0 μmol·L^−1
  OD value (mean ± SD): 0.63 ± 0.0030
[15]; Homo sapiens, read-out: Inhibition rate, BEAS-2B, DHDK 0.42 μmol·L^−1
  inhibition at 0.42 µM: 0.5%
[15]; Homo sapiens, read-out: Inhibition rate, BEAS-2B, DHDK 1.26 μmol·L^−1
  inhibition at 1.26 µM: 0.83%
[15]; Homo sapiens, read-out: Inhibition rate, BEAS-2B, DHDK 3.8 μmol·L^−1
  inhibition at 3.8 µM: 0.86%
[15]; Homo sapiens, read-out: Inhibition rate, BEAS-2B, DHDK 11.3 μmol·L^−1
  inhibition at 11.3 µM: 3.1%
[15]; Homo sapiens, read-out: Inhibition rate, BEAS-2B, DHDK 34.0 μmol·L^−1
  inhibition at 34 µM: 4.82%
[16]
  IC50: < 11 µM and < 3.25 µg/mL
[17]
  inhibition rate of each group on normal cells: less than 5%
[18]; DHDK 40 mg kg^−1 vs cisplatin 5 mg kg^−1
  tumour inhibition rate of DHDK high-dose group as share of the cisplatin group: 74.6%
[18]; group B, low-dose, DHDK micelles 10 mg kg^−1 every day for 9 days
  Tumour weight (mean): 597.04 ± 38.19
[18]; group C, medium-dose, DHDK micelles 20 mg kg^−1 every day for 9 days
  Tumour weight (mean): 540.53 ± 63.76
[18]; group D, high-dose, DHDK micelles 40 mg kg^−1 every day for 9 days
  Tumour weight (mean): 435.13 ± 140.10
[18]; high-dose, DHDK 40 mg kg^−1 every day for 9 days
  Inhibition rate (IR) determined as tumour weight: 47.85%
[18]; low-dose, DHDK 10 mg kg^−1 every day for 9 days
  Inhibition rate (IR) determined as tumour weight: 28.44%
[18]; medium-dose, DHDK 20 mg kg^−1 every day for 9 days
  Inhibition rate (IR) determined as tumour weight: 35.22%
[19]
  mouse weight course (in words): stable weight
[20]; all administration groups vs blank group
  liver and kidney toxicity (from BUN, CRE, AST, ALT): no potential liver and kidney toxicity
[20]; high dose group
  BUN mean ± SD: 9.86 ± 0.33 mmol/L
  ALT mean ± SD: 38.41 ± 0.67 U L^−1
  AST mean ± SD: 52.98 ± 3.07 U L^−1
  CRE mean ± SD: 82.97 ± 2.97 µmol/L
[20]; low dose group
  BUN mean ± SD: 10.16 ± 1.35 mmol/L
  ALT mean ± SD: 39.18 ± 0.81 U L^−1
  AST mean ± SD: 50.90 ± 3.04 U L^−1
  CRE mean ± SD: 78.85 ± 3.90 µmol/L
[20]; medium dose group
  BUN mean ± SD: 9.74 ± 0.47 mmol/L
  ALT mean ± SD: 39.70 ± 2.75 U L^−1
  AST mean ± SD: 50.93 ± 0.81 U L^−1
  CRE mean ± SD: 87.97 ± 7.63 µmol/L
[21]
  toxicity in tissue slices: No toxicity was observed
[22]; high-dose group, DHDK 40 mg kg^−1
  tumour histopathology: A large amount of tumour necrosis with nuclear envelope breakdown and dissolved nucleus
[22]; low-dose group, DHDK 10 mg kg^−1
  tumour histopathology: A small amount of punctate nucleolysis and a low degree of necrosis
[22]; medium-dose group, DHDK 20 mg kg^−1
  tumour histopathology: point necrosis and dissolved nucleus
[23]; after dose conversion, DHDK 40 mg kg^−1 vs cisplatin 5 mg kg^−1
  AUC(0–t) of DHDK high-dose group as share of cisplatin group: 7.3%
[23]; rat, in vivo, iv, 14 mg/kg
  AUC(0-inf): 534 ng·h/mL
  AUC(0-t): 459 ng·h/mL
  half-life: 1.79 h
[23]; rat, tail vein injection 14 mg kg^−1 DHDK solution
  V 1: 0.037 L/kg
[23]; rat, tail vein injection 14 mg kg^−1 DHDK solution, two-compartmental analysis
  t 1/2α: 3.84 min
[24]; Heart
  CL: 50.93 ± 26.52 L·kg/h
[24]; Kidney
  CL: 244.93 ± 9.95 L·kg/h
[24]; Liver
  CL: 5.846 ± 1.02 L·kg/h
[24]; Lung
  CL: 8.89 ± 1.97 L·kg/h
[24]; Spleen
  CL: 81.66 ± 45.73 L·kg/h
[24]; Sprague-Dawley (SD), kidney
  AUC(0-inf): 57.2 ± 32.3 ng·h/mL
[24]; Sprague-Dawley (SD), lung
  AUC(0-inf): 1630 ± 299 ng·h/mL
[24]; Sprague-Dawley (SD), spleen
  AUC(0-inf): 207 ± 84.3 ng·h/mL
[24]; both, SD, heart
  AUC(0-inf): 414 ± 364 ng·h/mL
[24]; both, SD, liver
  AUC(0-inf): 2450 ± 425 ng·h/mL
[24]; rats, 14 mg kg^−1 tail vein
  order of DHDK concentration in different tissues: lung > liver > heart > kidney > spleen
  order of clearance rates in tissues: kidney > spleen > heart > lung > liver
